Experimental data as given in ChEMBL document CHEMBL1154044, “5-Nitro-2-furyl derivative actives against Trypanosoma cruzi: preliminary in vivo studies” (Eur J Med Chem, 2009).
Calls of active or inactive are those of the source. No cut-off for these calls is given here.

Tests used:
Mus musculus [1] = test: Toxicity in CD1 mouse assessed as decrease in weight respect to day zero at 300 mg/kg, ip after 3 days; format: organism-based; set-up: dose 300 mg/kg, route intraperitoneal; scale not given: the % may be the effect or the level left; conditions: in vivo, 72 h
How it was run: (§1)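 Healthy 2-month-old female CD1 mice (20–22 g, 5–7 per group) received one dose. Oral doses of 450 or 300 mg/kg were given by intragastric syringe; i.p. doses of 300 or 150 mg/kg by injection. Drugs were suspended in saline:Tween 80 (4:1), and a vehicle-only control was included. Mice were weighed and observed daily for 3 days. Weight change is expressed as percent relative to day zero.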

Mus musculus [2] = test: Toxicity in CD1 mouse assessed as glutamic-pyruvate transaminase level at 300 mg/kg, ip after 3 days; format: organism-based; set-up: dose 300 mg/kg, route intraperitoneal; conditions: in vivo, 72 h
How it was run: (§2)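 Healthy female CD1 mice (5–7 per group) received a single oral dose of 450 mg/kg or an i.p. dose of 300 mg/kg, with vehicle controls. On day 3 they were sacrificed under ether anaesthesia. Blood was drawn from the subclavian artery and kept at 0 °C in EDTA or heparin. Leukocytes, haemoglobin, haematocrit, GPT and GOT were measured within 24 h and compared with normal ranges.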

Mus musculus [3] = test: Toxicity in CD1 mouse heart at 450 mg/kg, po after 3 days by histological study; format: organism-based; set-up: dose 450 mg/kg, route oral; conditions: in vivo, 72 h
How it was run: (§3)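 Healthy female CD1 mice (20–22 g), 5–7 per group, given a single oral (intragastric) or i.p. dose in saline:Tween 80 (4:1) vehicle. Sacrificed on day 3 after ether anaesthesia. Organs fixed in 10% aqueous formalin for histology. Scored against untreated animals from no change to +++ (many changes).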

Mus musculus [4] = test: Toxicity in CD1 mouse assessed as leukocyte level at 300 mg/kg, ip after 3 days; format: organism-based; set-up: dose 300 mg/kg, route intraperitoneal; conditions: in vivo, 72 h; how it was run: as §2
Mus musculus [5] = test: Toxicity in CD1 mouse assessed as haemoglobin level at 300 mg/kg, ip after 3 days; format: organism-based; set-up: dose 300 mg/kg, route intraperitoneal; conditions: in vivo, 72 h; how it was run: as §2
Mus musculus [6] = test: Toxicity in CD1 mouse assessed as glutamic-oxalacetate transaminase level at 450 mg/kg, po after 3 days; format: organism-based; set-up: dose 450 mg/kg, route oral; conditions: in vivo, 72 h; how it was run: as §2
Mus musculus [7] = test: Toxicity in CD1 mouse assessed as decrease in weight respect to day zero at 300 mg/kg, po after 3 days; format: organism-based; set-up: dose 300 mg/kg, route oral; scale not given: the % may be the effect or the level left; conditions: in vivo, 72 h; how it was run: as §1
Mus musculus [8] = test: Toxicity in CD1 mouse assessed as hematocrite level at 300 mg/kg, ip after 3 days; format: organism-based; set-up: dose 300 mg/kg, route intraperitoneal; conditions: in vivo, 72 h; how it was run: as §2
Mus musculus [9] = test: Toxicity in CD1 mouse heart at 300 mg/kg, ip after 3 days by histological study; format: organism-based; set-up: dose 300 mg/kg, route intraperitoneal; conditions: in vivo, 72 h; how it was run: as §3
Mus musculus [10] = test: Toxicity in CD1 mouse assessed as survival at 300 mg/kg, po after 3 days; format: organism-based; set-up: dose 300 mg/kg, route oral; conditions: in vivo, 72 h
How it was run: (§4)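 Healthy 2-month-old female CD1 mice (20–22 g), groups of 5–7, given one oral dose by intragastric syringe or one i.p. injection. Compound suspended in saline:Tween 80 (4:1) with sonication just before dosing; vehicle-treated controls included. Weighed and observed daily over 3 days for skin, physical aspect, activity and faeces; survival recorded at day 3.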

Mus musculus [11] = test: Toxicity in CD1 mouse assessed as survival at 300 mg/kg, ip after 3 days; format: organism-based; set-up: dose 300 mg/kg, route intraperitoneal; conditions: in vivo, 72 h; how it was run: as §4
Mus musculus [12] = test: Toxicity in CD1 mouse kidney at 450 mg/kg, po after 3 days by histological study; format: organism-based; set-up: dose 450 mg/kg, route oral; conditions: in vivo, 72 h; how it was run: as §3
Mus musculus [13] = test: Toxicity in CD1 mouse liver at 300 mg/kg, ip after 3 days by histological study; format: organism-based; set-up: dose 300 mg/kg, route intraperitoneal; conditions: in vivo, 72 h; how it was run: as §3
Mus musculus [14] = test: Toxicity in CD1 mouse assessed as glutamic-pyruvate transaminase level at 450 mg/kg, po after 3 days; format: organism-based; set-up: dose 450 mg/kg, route oral; conditions: in vivo, 72 h; how it was run: as §2
Mus musculus [15] = test: Toxicity in CD1 mouse intestine at 450 mg/kg, po after 3 days by histological study; format: organism-based; set-up: dose 450 mg/kg, route oral; conditions: in vivo, 72 h; how it was run: as §3
Trypanosoma cruzi [16] = test: Growth inhibition of Trypanosoma cruzi Tulahuen 2 epimastigote at 5 uM after 5 days; format: functional; conditions: Trypanosoma cruzi, Tulahuen 2, 120 h; read-out: GI
Mus musculus [17] = test: Toxicity in CD1 mouse intestine at 300 mg/kg, ip after 3 days by histological study; format: organism-based; set-up: dose 300 mg/kg, route intraperitoneal; conditions: in vivo, 72 h; how it was run: as §3
Mus musculus [18] = test: Toxicity in CD1 mouse assessed as survival at 450 mg/kg, po after 3 days; format: organism-based; set-up: dose 450 mg/kg, route oral; conditions: in vivo, 72 h; how it was run: as §4
Mus musculus [19] = test: Toxicity in CD1 mouse brain at 450 mg/kg, po after 3 days by histological study; format: organism-based; set-up: dose 450 mg/kg, route oral; conditions: in vivo, 72 h; how it was run: as §3
Mus musculus [20] = test: Toxicity in CD1 mouse assessed as haemoglobin level at 450 mg/kg, po after 3 days; format: organism-based; set-up: dose 450 mg/kg, route oral; conditions: in vivo, 72 h; how it was run: as §2
Mus musculus [21] = test: Toxicity in CD1 mouse brain at 300 mg/kg, ip after 3 days by histological study; format: organism-based; set-up: dose 300 mg/kg, route intraperitoneal; conditions: in vivo, 72 h; how it was run: as §3
Mus musculus [22] = test: Toxicity in CD1 mouse lung at 450 mg/kg, po after 3 days by histological study; format: organism-based; set-up: dose 450 mg/kg, route oral; conditions: in vivo, 72 h; how it was run: as §3
Mus musculus [23] = test: Toxicity in CD1 mouse liver at 450 mg/kg, po after 3 days by histological study; format: organism-based; set-up: dose 450 mg/kg, route oral; conditions: in vivo, 72 h; how it was run: as §3
Mus musculus [24] = test: Toxicity in CD1 mouse assessed as leukocyte level at 450 mg/kg, po after 3 days; format: organism-based; set-up: dose 450 mg/kg, route oral; conditions: in vivo, 72 h; how it was run: as §2
Mus musculus [25] = test: Toxicity in CD1 mouse lung at 300 mg/kg, ip after 3 days by histological study; format: organism-based; set-up: dose 300 mg/kg, route intraperitoneal; conditions: in vivo, 72 h; how it was run: as §3
Mus musculus [26] = test: Toxicity in CD1 mouse assessed as glutamic-oxalacetate transaminase level at 300 mg/kg, ip after 3 days; format: organism-based; set-up: dose 300 mg/kg, route intraperitoneal; conditions: in vivo, 72 h; how it was run: as §2
Mus musculus [27] = test: Toxicity in CD1 mouse assessed as decrease in weight respect to day zero at 450 mg/kg, po after 3 days; format: organism-based; set-up: dose 450 mg/kg, route oral; scale not given: the % may be the effect or the level left; conditions: in vivo, 72 h; how it was run: as §1
Mus musculus [28] = test: Toxicity in CD1 mouse kidney at 300 mg/kg, ip after 3 days by histological study; format: organism-based; set-up: dose 300 mg/kg, route intraperitoneal; conditions: in vivo, 72 h; how it was run: as §3
Mus musculus [29] = test: Toxicity in CD1 mouse assessed as hematocrite level at 450 mg/kg, po after 3 days; format: organism-based; set-up: dose 450 mg/kg, route oral; conditions: in vivo, 72 h; how it was run: as §2
Trypanosoma cruzi [30] = test: Antitrypanosomal activity against Trypanosoma cruzi infected in po dosed CD1 mouse assessed as prevention of amastigote nest in heart administered daily for 14 days measured on day 45; format: functional, organism-based
How it was run: (§5)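 T. cruzi, a Uruguayan patient isolate, was inoculated intradermally into 2-month-old female CD1 mice (20–22 g). Dosing began on day 15 after parasitaemia was observed. Drugs were suspended in saline:Tween 80 (4:1) and given by intragastric syringe once daily for 14 days, with untreated controls. On day 45 after treatment start, heart and muscle sections were scored by two independent observers for amastigotes and inflammatory infiltrates. Groups had 5–7 mice.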

Mus musculus [31] = test: Toxicity in CD1 mouse assessed as survival at 150 mg/kg, ip after 3 days; format: organism-based; set-up: dose 150 mg/kg, route intraperitoneal; conditions: in vivo, 72 h; how it was run: as §4
Mus musculus [32] = test: Toxicity in CD1 mouse assessed as decrease in weight respect to day zero at 150 mg/kg, ip after 3 days; format: organism-based; set-up: dose 150 mg/kg, route intraperitoneal; scale not given: the % may be the effect or the level left; conditions: in vivo, 72 h; how it was run: as §1
Trypanosoma cruzi [33] = test: Antitrypanosomal activity against Trypanosoma cruzi infected in po dosed CD1 mouse assessed as prevention of inflammatory infiltrates in heart administered daily for 14 days measured on day 45; format: functional, organism-based; how it was run: as §5

Row | Structure (SMILES) | Activity (Mus musculus [3]) | Activity (Mus musculus [7]) [%] | Activity (Mus musculus [9]) | Activity (Mus musculus [10]) | Activity (Mus musculus [11]) | Activity (Mus musculus [12]) | Activity (Mus musculus [13]) | Activity (Mus musculus [15]) | inhibition of growth at 5 µM (Trypanosoma cruzi [16]) [%] | Activity (Mus musculus [17]) | Activity (Mus musculus [18]) | Activity (Mus musculus [19]) | Activity (Mus musculus [21]) | Activity (Mus musculus [22]) | Activity (Mus musculus [23]) | Activity (Mus musculus [25]) | Activity (Mus musculus [27]) [%] | Activity (Mus musculus [28]) | further results
1 | CC1CS(=O)(=O)CCN1/N=C/c1ccc([N+](=O)[O-])o1 (stereo unspecified) [NIFURTIMOX] | Non-toxic | 0 | Non-toxic | Non-toxic | Non-toxic | Toxic | Toxic | Non-toxic | 46 | Non-toxic | Non-toxic | Non-toxic | Non-toxic | Non-toxic | Toxic | Non-toxic | 6 | Non-toxic | Activity (Mus musculus [1]): 3%; Activity (Mus musculus [2]): 32.5 IU/L; Activity (Mus musculus [4]): 5100 µL⁻¹; Activity (Mus musculus [5]): 13.2 g/dL; Activity (Mus musculus [6]): 162 IU/L; Activity (Mus musculus [8]): 39.3%; Activity (Mus musculus [14]): 49 IU/L; Activity (Mus musculus [20]): 13.5 g/dL; Activity (Mus musculus [24]): 6700 µL⁻¹; Activity (Mus musculus [26]): 177 IU/L; Activity (Mus musculus [29]): 42.4%
2 | CCCCNC(=O)N/N=C/c1ccc([N+](=O)[O-])o1 | Non-toxic | 4 | Non-toxic | Non-toxic | Toxic | Toxic | Toxic | Toxic | 30 | Non-toxic | Non-toxic | Non-toxic | Non-toxic | Non-toxic | Toxic | Non-toxic | 1 | Toxic | Activity (Trypanosoma cruzi [30]): Active; Activity (Mus musculus [31]): Non-toxic; Activity (Mus musculus [32]): 6%; Activity (Trypanosoma cruzi [33]): Active
